Results reported in ChEMBL document CHEMBL2029225, “Synthesis of marine-derived 3-alkylpyridinium alkaloids with potent antiprotozoal activity” (ACS Med Chem Lett, 2011).
Calls of active or inactive are those of the source. The calls are words filed in the database; no cut-off is given here.

Tests used:
[1] = system: Trypanosoma brucei brucei; experiment: Antitrypanosomal activity against bloodstream form of Trypanosoma brucei brucei 427 (BS221) after 72 hrs by alamar blue assay; assay type: functional, organism-based
[2] = system: Leishmania mexicana; experiment: Antileishmanial activity against amastigotes of Leishmania mexicana MNYC/BZ/62/M379 after 72 hrs by alamar blue assay; assay type: functional, organism-based; settings: MNYC/BZ/62/M379, 72 h
[3] = system: Leishmania major; experiment: Antileishmanial activity against promastigotes of Leishmania major Friedlin after 72 hrs by alamar blue assay; assay type: functional, organism-based
[4] = system: Trypanosoma brucei brucei; experiment: Antitrypanosomal activity against TbAt1-deficient bloodstraem form of Trypanosoma brucei brucei 427 (BS221) after 72 hrs by alamar blue assay; assay type: functional, organism-based
[5] = system: HEK-293T; experiment: Cytotoxicity against human HEK293T cells after 72 hrs by alamar blue assay; assay type: cell-based
[6] = system: Plasmodium falciparum; experiment: Antiplasmodial activity against Plasmodium falciparum 3D7 assessed as inhibition of [3H]hypoxanthine incorporation after 18 hrs by liquid scintillation counting; assay type: functional, organism-based
[7] = system: Trypanosoma brucei brucei; experiment: Antitrypanosomal activity against TbAt1-deficient bloodstraem form Trypanosoma brucei brucei B48 after 72 hrs by alamar blue assay; assay type: functional, organism-based; settings: B48, 72 h
[8] = system: Trypanosoma brucei brucei; experiment: Antitrypanosomal activity against bloodstream form of Trypanosoma brucei brucei 427 (BS221) assessed as increased propidium iodide uptake at 50 to 100 uM after 30 mins by real-time cell lysis assay; assay type: functional, organism-based
In short: (§1)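 Real-time lysis assay with bloodstream-form T. brucei: propidium iodide in the medium fluoresces only on binding DNA/RNA in membrane-compromised cells. Fluorescence was followed for up to 8 h across a range of concentrations. The read-out was the time to reach 80% lysis versus concentration.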

[9] = system: Trypanosoma brucei brucei; experiment: Antitrypanosomal activity against digitonin permeabilized bloodstream form of Trypanosoma brucei brucei s427 assessed as decrease in 2C/4C DNA content by DAPI staining-based fluorescent microscopy; assay type: functional, organism-based
[10] = system: Trypanosoma brucei brucei; experiment: Antitrypanosomal activity against Trypanosoma brucei brucei 427 at 10 uM after 24 hrs by hemocytometry; assay type: functional, organism-based
In short: (§2)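 Reversibility test: bloodstream-form T. brucei cultures seeded at 2 × 10⁴ cells, compound added at t = 0 h. Compound was washed out after 24 h or 48 h, or left in. Growth was monitored over 72 h against drug-free controls.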

[11] = system: Trypanosoma brucei brucei; experiment: Antitrypanosomal activity against bloodstream form of Trypanosoma brucei brucei s427 assessed as DNA fragmentation at 0.3 to 1 uM up to 48 hrs by flow cytometry; assay type: functional, organism-based
In short: (§3)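 Bloodstream-form T. brucei cultures were exposed to compound for up to 48 h, with duplicate samples taken at 24 and 48 h. Lysis sample: PI added directly for 10 min. DNA-content sample: fixed in 70% methanol or permeabilized with digitonin, RNase-treated, then PI-stained. 10000 cells were counted per panel by flow cytometry, and the experiment was run three times.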

[12] = system: Trypanosoma brucei brucei; experiment: Antitrypanosomal activity against digitonin permeabilized bloodstream form of Trypanosoma brucei brucei s427 assessed as DNA fragmentation at 0.3 to 1 uM up to 48 hrs by flow cytometry; assay type: functional, organism-based; in short: as §3
[13] = Selectivity ratio of EC50 for human HEK293 cells to EC50 for Leishmania mexicana MNYC/BZ/62/M379; assay type: ADME, cell-based; settings: read-out: Ratio EC50
[14] = Selectivity ratio of EC50 for human HEK293 cells to EC50 for bloodstream form of Trypanosoma brucei brucei 427 (BS221); assay type: ADME, cell-based; settings: read-out: Ratio EC50
[15] = system: Trypanosoma brucei brucei; experiment: Antitrypanosomal activity against bloodstream form of Trypanosoma brucei brucei 427 (BS221) assessed as increased propidium iodide uptake at >/=100 times EC50 after 8 hrs by real-time cell lysis assay; assay type: functional, organism-based; in short: as §1
[16] = Selectivity ratio of EC50 for human HEK293 cells to EC50 for Leishmania major Friedlin; assay type: ADME, cell-based; settings: read-out: Ratio EC50
[17] = system: Trypanosoma brucei brucei; experiment: Antitrypanosomal activity against digitonin permeabilized bloodstream form of Trypanosoma brucei brucei s427 assessed as increase in propidium iodide uptake at 0.3 to 1 uM up to 48 hrs by flow cytometry; assay type: functional, organism-based; in short: as §3
[18] = system: Trypanosoma brucei brucei; experiment: Antitrypanosomal activity against bloodstream form of Trypanosoma brucei brucei s427 assessed as increase in propidium iodide uptake at 0.3 to 1 uM up to 48 hrs by flow cytometry; assay type: functional, organism-based; in short: as §3
[19] = Selectivity ratio of EC50 for human HEK293 cells to EC50 for TbAt1-deficient bloodstraem form of Trypanosoma brucei brucei 427 (BS221); assay type: ADME, cell-based; settings: read-out: Ratio EC50
[20] = system: Trypanosoma brucei brucei; experiment: Antitrypanosomal activity against bloodstream form of Trypanosoma brucei brucei 427 (BS221) assessed as increased propidium iodide uptake at 10 to 50 times EC50 after by real-time cell lysis assay; assay type: functional, organism-based; in short: as §1
[21] = system: Trypanosoma brucei brucei; experiment: Antitrypanosomal activity against Trypanosoma brucei brucei 427 at 0.1 uM after 72 hrs by hemocytometry; assay type: functional, organism-based; in short: as §2
[22] = system: Trypanosoma brucei brucei; experiment: Antitrypanosomal activity against Trypanosoma brucei brucei 427 at 1 uM after 48 hrs by hemocytometry; assay type: functional, organism-based; in short: as §2
[23] = Selectivity ratio of EC50 for human HEK293 cells to EC50 for Plasmodium falciparum 3D7; assay type: ADME, cell-based; settings: read-out: Ratio EC50
[24] = system: Trypanosoma brucei brucei; experiment: Antitrypanosomal activity against bloodstream form of Trypanosoma brucei brucei s427 assessed as increase in propidium iodide uptake at 0.3 uM after 48 hrs by flow cytometry; assay type: functional, organism-based; in short: as §3
[25] = system: Trypanosoma brucei brucei; experiment: Antitrypanosomal activity against Trypanosoma brucei brucei 427 at 1 uM after 24 hrs by hemocytometry; assay type: functional, organism-based; in short: as §2
[26] = system: Trypanosoma brucei brucei; experiment: Antitrypanosomal activity against bloodstream form of Trypanosoma brucei brucei s427 assessed as DNA fragmentation at 0.3 uM after 48 hrs by flow cytometry; assay type: functional, organism-based; in short: as §3
[27] = system: Trypanosoma brucei brucei; experiment: Antitrypanosomal activity against bloodstream form of Trypanosoma brucei brucei s427 assessed as cell cylce arrest at 0.3 uM after 24 hrs by flow cytometry; assay type: functional, organism-based; in short: as §3
[28] = system: Trypanosoma brucei brucei; experiment: Antitrypanosomal activity against digitonin permeabilized bloodstream form of Trypanosoma brucei brucei s427 assessed as increase in propidium iodide uptake at 1 uM at 24 hrs by flow cytometry; assay type: functional, organism-based; in short: as §3
[29] = system: Trypanosoma brucei brucei; experiment: Antitrypanosomal activity against digitonin permeabilized bloodstream form of Trypanosoma brucei brucei s427 assessed as DNA fragmentation at 1 uM at 24 hrs by flow cytometry; assay type: functional, organism-based; in short: as §3
[30] = system: Trypanosoma brucei brucei; experiment: Antitrypanosomal activity against bloodstream form of Trypanosoma brucei brucei 427 (BS221) assessed as increased propidium iodide uptake at 780 nM after 3 hrs by real-time cell lysis assay; assay type: functional, organism-based; in short: as §1

C[n+]1cccc(CCCCCCCCCCCCCO)c1
EC50 [1]: 2300 nM
EC50 [2]: 4800 nM
EC50 [3]: 2700 nM
EC50 [4]: 2300 nM
EC50 [5]: 183000 nM
EC50 [6]: 1500 nM
EC50 [7]: 2700 nM
Activity [8]: Active

C[n+]1cccc(CCCCCCCCCCCCCI)c1
EC50 [1]: 86 nM
Activity [9]: inactive
Activity [10]: Active
Activity [11]: inactive
Activity [12]: inactive
EC50 [2]: 280 nM
EC50 [3]: 310 nM
EC50 [4]: 180 nM
selectivity ratio [13]: 149
EC50 [5]: 47000 nM
EC50 [6]: 260 nM
EC50 [7]: 110 nM
selectivity ratio [14]: 540
Activity [15]: Active
selectivity ratio [16]: 149
Activity [8]: Active
Activity [17]: inactive
Activity [18]: inactive
selectivity ratio [19]: 540

OCCCCCCCCCCCCCc1ccc[n+](CCCCCCCCCCCCCc2ccc[n+](CCCCCCCCCCCCCc3ccc[n+](CCCCCCCCCCCCCc4cccnc4)c3)c2)c1
EC50 [1]: 310 nM
EC50 [2]: 230 nM
Activity [20]: Active
EC50 [3]: 1100 nM
EC50 [4]: 410 nM
EC50 [5]: 11000 nM
EC50 [6]: 160 nM
EC50 [7]: 330 nM
Activity [8]: Active

COc1ccc(C[n+]2cccc(CCCCCCCCCCCCCO)c2)cc1
EC50 [1]: 49 nM
Activity [9]: inactive
Activity [10]: Active
Activity [11]: inactive
Activity [12]: inactive
EC50 [2]: 650 nM
EC50 [3]: 320 nM
EC50 [4]: 84 nM
EC50 [5]: 21000 nM
EC50 [6]: 240 nM
EC50 [7]: 62 nM
selectivity ratio [14]: 437
Activity [15]: Active
Activity [21]: inactive
Activity [22]: Active
Activity [8]: Active
Activity [17]: inactive
Activity [18]: inactive
selectivity ratio [19]: 437

NCCS[As](SCCN)c1ccc(Nc2nc(N)nc(N)n2)cc1
EC50 [1]: 3.9 nM
EC50 [4]: 7.8 nM
EC50 [7]: 210 nM

c1cc2c[n+](c1)CCCCCCCCCCCCCc1ccc[n+](c1)CCCCCCCCCCCCCc1ccc[n+](c1)CCCCCCCCCCCCC2 [VISCOSAMINE]
EC50 [1]: 410 nM
EC50 [2]: 810 nM
Activity [20]: Active
EC50 [3]: 720 nM
EC50 [4]: 490 nM
EC50 [5]: 26000 nM
EC50 [6]: 53 nM
EC50 [7]: 280 nM
Activity [8]: Active
selectivity ratio [23]: 493

OCCCCCCCCCCCCCc1cccnc1
EC50 [1]: 16000 nM
EC50 [2]: > 50000 nM
EC50 [3]: > 50000 nM
EC50 [4]: 34000 nM
EC50 [5]: 204000 nM
EC50 [6]: 7500 nM
EC50 [7]: 35000 nM

N=C(N)c1ccc(OCCCCCOc2ccc(C(=N)N)cc2)cc1 [PENTAMIDINE]
EC50 [1]: 1.4 nM
EC50 [2]: 8800 nM
EC50 [3]: 4300 nM
EC50 [4]: 3.2 nM
EC50 [7]: 66 nM

CCCC[n+]1cccc(CCCCCCCCCCCCCI)c1
EC50 [1]: 14 nM
Activity [9]: inactive
Activity [10]: Active
Activity [24]: Active
EC50 [2]: 290 nM
Activity [25]: Active
EC50 [3]: 360 nM
EC50 [4]: 63 nM
Activity [26]: Active
EC50 [5]: 26000 nM
EC50 [6]: 310 nM
Activity [27]: inactive
EC50 [7]: 34 nM
selectivity ratio [14]: > 1000
Activity [15]: Active
Activity [21]: inactive
Activity [28]: Active
Activity [8]: Active
Activity [29]: inactive
selectivity ratio [19]: > 1000

CCCC[n+]1cccc(CCCCCCCCCCCCCO)c1
EC50 [1]: 160 nM
Activity [9]: inactive
Activity [10]: Active
Activity [11]: inactive
Activity [12]: inactive
EC50 [2]: 1700 nM
EC50 [3]: 330 nM
EC50 [4]: 260 nM
selectivity ratio [13]: 145
EC50 [5]: 48000 nM
EC50 [6]: 510 nM
EC50 [7]: 200 nM
selectivity ratio [14]: 299
Activity [15]: Active
selectivity ratio [16]: 145
Activity [8]: Active
Activity [17]: inactive
Activity [18]: inactive
selectivity ratio [19]: 299

c1cc2c[n+](c1)CCCCCCCCCCCCCc1ccc[n+](c1)CCCCCCCCCCCCCc1ccc[n+](c1)CCCCCCCCCCCCCc1ccc[n+](c1)CCCCCCCCCCCCC2
EC50 [1]: 560 nM
EC50 [2]: 1100 nM
Activity [20]: Active
EC50 [3]: 640 nM
EC50 [4]: 660 nM
EC50 [5]: 14000 nM
EC50 [6]: 190 nM
EC50 [7]: 420 nM
Activity [8]: Active

OCCCCCCCCCCCCCc1ccc[n+](CCCCCCCCCCCCCc2ccc[n+](CCCCCCCCCCCCCc3cccnc3)c2)c1
EC50 [1]: 220 nM
EC50 [2]: 190 nM
Activity [20]: Active
EC50 [3]: 850 nM
EC50 [4]: 270 nM
EC50 [5]: 16000 nM
EC50 [6]: 68 nM
EC50 [7]: 250 nM
Activity [8]: Active
selectivity ratio [23]: 237

CCN(CC)CCCC(C)Nc1ccnc2cc(Cl)ccc12 (stereo not given) [CHLOROQUINE]
EC50 [6]: 0.67 nM

OCCCCCCCCCCCCCc1ccc[n+](CCCCCCCCCCCCCc2cccnc2)c1
EC50 [1]: 400 nM
Activity [30]: Active
EC50 [2]: 340 nM
EC50 [3]: 1600 nM
EC50 [4]: 620 nM
EC50 [5]: 25000 nM
EC50 [6]: 140 nM
EC50 [7]: 300 nM
Activity [8]: Active

N=C(N)c1ccc(/N=N/Nc2ccc(C(=N)N)cc2)cc1 [DIMINAZEN ACETURATE]
EC50 [1]: 260 nM
EC50 [2]: 24000 nM
EC50 [4]: 7900 nM

COc1ccc(C[n+]2cccc(CCCCCCCCCCCCCI)c2)cc1
EC50 [1]: 190 nM
EC50 [2]: 400 nM
EC50 [3]: 1000 nM
EC50 [4]: 480 nM
EC50 [5]: 41000 nM
EC50 [6]: 220 nM
EC50 [7]: 200 nM
Activity [15]: Active
Activity [8]: Active
